{"data": "Published values of several laboratories", "target": "Serine/threonine-protein kinase mTOR (MTOR, Homo sapiens, UniProt P42345)", "note": "Lines come from different studies, so protocols differ."}
{"Structure (SMILES)": "Cc1cnn2ncc(-c3ccnc(N(C)C)n3)c2c1", "assay": "binding", "conditions": "1 µM", "remaining binding [%]": 100}
{"Structure (SMILES)": "c1cncc(-c2cccc(Nc3nccc(NC4CCCCC4)n3)c2)c1", "assay": "binding, competition with immobilised ligand", "conditions": "10 µM", "remaining binding [%]": 94}
{"Structure (SMILES)": "c1ccc(N2CCN(Cc3nc4ccccc4[nH]3)CC2)nc1", "assay": "cell-free assay, competition with immobilised ligand", "conditions": "1 µM", "remaining binding [%]": 100}
{"Structure (SMILES)": "COc1cnc(Nc2cccc(S(N)(=O)=O)c2)nc1N1CCN(c2ccccc2)C(=O)C1", "assay": "binding, competition with immobilised ligand", "conditions": "1 µM", "remaining binding [%]": 87}
{"Structure (SMILES)": "O=C(O)c1cc(-c2ccc(C3CCNCC3)cc2)c2ccc(-c3ccc(C(F)(F)F)cc3)cc2c1", "assay": "cell-free assay, competition with immobilised ligand", "conditions": "1 µM", "remaining binding [%]": 90}
{"Structure (SMILES)": "CN(CCCC(F)(F)F)c1nccc(-c2cnn3ncccc23)n1", "assay": "binding", "conditions": "1 µM", "remaining binding [%]": 95}
{"Structure (SMILES)": "O=C(c1ccc(Nc2ncc(Cl)c(-c3cc4ccccc4s3)n2)cc1)N1CCC(N2CCCC2)CC1", "assay": "binding, competition with immobilised ligand", "conditions": "1 µM", "remaining binding [%]": 80}
{"Structure (SMILES)": "CCC(=O)N[C@H]1CC[C@@H](C(=O)N(C)c2ccc(-c3nc4ccccc4o3)cc2)C1", "assay": "cell-free assay, competition with immobilised ligand", "conditions": "1 µM", "remaining binding [%]": 92}
{"Structure (SMILES)": "C[C@@H](c1ccc(-n2cnc3c(N)ncnc32)cc1)N1CCc2nn(C)c(Cc3ccccc3)c2C1=O", "assay": "binding, competition with immobilised ligand", "conditions": "0.1 µM", "remaining binding [%]": 83}
{"Structure (SMILES)": "C[C@H]1CCN(c2nccc(-c3cnn4ncccc34)n2)C1", "assay": "binding", "conditions": "1 µM", "remaining binding [%]": 100}
{"Structure (SMILES)": "CN(C)c1ncnc(-c2ccc3nc(Nc4cc(CN5CCN(C(=O)CC(F)(F)F)CC5)ccn4)[nH]c3c2)c1Cl", "assay": "cell-free assay, competition with immobilised ligand", "conditions": "1 µM", "remaining binding [%]": 100}
{"Structure (SMILES)": "CN(C)c1ncc(F)c(-c2cnn3ncccc23)n1", "assay": "binding", "conditions": "1 µM", "remaining binding [%]": 100}
{"Structure (SMILES)": "O=C(NCC1CCOCC1)c1n[nH]cc1NC(=O)c1c(F)cccc1F", "assay": "binding, competition with immobilised ligand", "conditions": "1 µM", "remaining binding [%]": 100}
{"Structure (SMILES)": "c1cnn2ncc(-c3ccnc(N4CCC45COC5)n3)c2c1", "assay": "binding", "conditions": "1 µM", "remaining binding [%]": 96}
{"Structure (SMILES)": "O=C(NCc1ncc(C(F)(F)F)cc1Cl)c1ccc2c(c1)C1(CCS(=O)(=O)CC1)[C@@H](C1CC1)N2S(=O)(=O)c1ccc(F)cc1", "assay": "cell-free assay, competition with immobilised ligand", "conditions": "1 µM", "remaining binding [%]": 92}
{"Structure (SMILES)": "O=C(NCCCN1CCOCC1)c1ccc(Nc2nccc(-c3cc4ccccc4s3)n2)cc1", "assay": "binding, competition with immobilised ligand", "conditions": "1 µM", "remaining binding [%]": 75}
{"Structure (SMILES)": "FC(F)(F)Oc1cccc(-c2cnc3ccc(-c4ccncc4)nn23)c1", "assay": "cell-free assay, competition with immobilised ligand", "conditions": "5 µM", "remaining binding [%]": 42}
{"Structure (SMILES)": "O=C(NCCCN1CCOCC1)c1ccc(Nc2ncc(Cl)c(-c3ccc(Cl)s3)n2)cc1", "assay": "binding, competition with immobilised ligand", "conditions": "1 µM", "remaining binding [%]": 94}
{"Structure (SMILES)": "N[C@H]1CCN(c2nccc(-c3cnn4ncccc34)n2)C1", "assay": "binding", "conditions": "1 µM", "remaining binding [%]": 66}
{"Structure (SMILES)": "O=C(Nc1ccc(Oc2ccc(F)cc2)cc1)N1CCc2ncccc2[C@H]1c1ccc(F)cc1", "assay": "cell-free assay, competition with immobilised ligand", "conditions": "1 µM", "remaining binding [%]": 100}
{"Structure (SMILES)": "COc1ncc2cc3ccccc3nc2c1C#N", "assay": "cell-free assay, competition with immobilised ligand", "conditions": "5 µM", "remaining binding [%]": 91}
